Screening results as filed in PubChem BioAssay.
ANO1 activ: TMEM16A chloride channel activators or potentiators, primary screen, cell-based, HTS | HEK293 TMEM16A/YFP-H148Q/I152L, iodide quench fluorescence; hits give low values | Anoctamin-1 (Mus musculus), Q8BHY3 | B-score at 10 µM | 0.3% of 340,000 active;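 active = fluorescence-ratio B-score plate-corrected deviation score at least 3 library SD below zero, with starting fluorescence score within 5 deviations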;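 note: channel opened by trigger with iodide after compound preincubation; score built on the fluorescence ratio of max minus min over baseline; more negative score means more quench and so TMEM16A activation or potentiation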
ANO1 block: TMEM16A chloride channel inhibitors, primary screen, cell-based, HTS | HEK293 TMEM16A/YFP iodide influx fluorescence, ionomycin | normalized B-score (activity score, 25-100; higher = stronger inhibition) at 10 µM | 1.2% of 310,000 active | AID 588511, 2011;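 active = ratio plate-corrected score three or more library SD toward inhibition, starting fluorescence score within five deviations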;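 note: score derived from kinetic fluorescence span divided by baseline fluorescence per well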
MIN6 prolif: inducers of MIN6 beta-cell proliferation, primary screen, ATP luminescence, uHTS | MIN6 cells proliferation, ATPlite luminescence, 48 h; cells starved in 0.2% serum; 100% = growth in 10% serum | proliferation, % at 10 µM | 0.29% of 330,000 active | AID 2380, 2010;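 active = compounds whose signal lies at least 3.5 SD above the mean of all wells on their plate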;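 note: 0% = DMSO-treated cells in low-serum medium and 100% = 10% serum control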
MC4R antag cAMP: MC4R antagonists of cAMP signaling, primary screen, cell-based, TR-FRET, antagonist arm of biased-ligand search; Melanocortin receptor 4 (Homo sapiens), P32245; MC4R-expressing cells, MTII-stimulated cAMP, LANCE TR-FRET; inhibition, % at 6.5 µM; 0.48% of 360,000 active; AID 540295, 2011;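 active = inhibition above its plate's cutoff, the mean of tested wells on that plate plus 3 SD, cut at about 29% in these data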;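 note: 0% = Melanotan II alone and 100% = Melanotan II plus saturating MCL0020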
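Assay system: human MC4R-expressing U2OS cells; reagent: Melanotan II stimulation of cells; dosing: 6.5 µM single dose; timing: compound 30 min, challenge 1 h, detection 1 h; signal: TR-FRET cAMP assay; replicates: one well per compound, no replicates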
HTR2A ag: mouse Htr2a agonists via beta-arrestin recruitment, primary screen, cell-based, luminescence | 5-hydroxytryptamine receptor 2A (Mus musculus), P35363 | CHO-K1 mHTR2A beta-arrestin complementation; percent of 30 µM serotonin response | activation, % at 7.6 µM | 0.66% of 360,000 active | AID 624169, 2012;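 active = activation above a run cutoff, the mean activation of all tested compounds plus 3 SD, cut at about 14% in these data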;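 note: 0% = plate median of compound wells and 100% = 30 µM serotonin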
MC4R barr agon: MC4R agonists recruiting beta-arrestin, primary screen, cell-based, luminescence, agonist arm of biased-ligand search. Melanocortin receptor 4 (Homo sapiens), P32245. U2OS MC4R beta-arrestin complementation; percent of melanotan II response, DMSO zero. activation, % at 8.9 µM. 0.98% of 360,000 active. AID 540308, 2011;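 active = activation above a per-plate cutoff, the mean activation of sample wells on that plate plus 3 SD, cut at about 8% in these data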
MOR ag counter: OPRM1 agonists via beta-arrestin recruitment, confirmation, counter-screen for mouse HTR2A agonist project, cell-based, luminescence, single concentration; shares compounds with HTR2A ag; activation, % at 9.3 µM; U2OS OPRM1 beta-arrestin PathHunter; DMSO 0%, DAMGO 9.3 µM 100%; AID 624380, 2012; 5.3% of 2,300 active;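 active = mean activation above the mean of DMSO-only wells plus 3 SD, cut at about 0.5% in these data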
Target sequence (P35372 whole entry, looked up): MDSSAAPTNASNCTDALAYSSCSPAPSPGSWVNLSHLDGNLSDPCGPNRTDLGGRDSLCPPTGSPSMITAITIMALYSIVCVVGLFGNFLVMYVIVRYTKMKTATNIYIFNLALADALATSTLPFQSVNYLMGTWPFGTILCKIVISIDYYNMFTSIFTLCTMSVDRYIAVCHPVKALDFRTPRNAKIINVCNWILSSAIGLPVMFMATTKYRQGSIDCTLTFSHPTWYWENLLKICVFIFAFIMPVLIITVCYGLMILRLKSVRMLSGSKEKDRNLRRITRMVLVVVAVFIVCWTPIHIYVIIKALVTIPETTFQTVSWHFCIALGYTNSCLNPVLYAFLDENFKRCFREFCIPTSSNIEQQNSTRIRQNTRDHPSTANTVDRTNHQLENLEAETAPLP
HTR2A ag conf: mouse HTR2A agonists, beta-arrestin recruitment, confirmation, cell-based, luminescence, CHO-K1 PathHunter, triplicate. shares compounds with HTR2A ag. DMSO 0%, 30 µM serotonin 100%. activation, % at 7.6 µM. 19% of 2,300 active. AID 624381, 2012;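 active = mean activation across triplicates above the hit threshold derived in the original primary screen, cut at about 15% in these data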
Starred values were filed as active, the others as inactive; i = inactive; nt = not tested or not shown. An excerpt weighted towards active compounds, which were near 3.4% of everything screened.

SMILES | ANO1 activ | ANO1 block | MIN6 prolif | MC4R antag cAMP | HTR2A ag | MC4R barr agon | MOR ag counter | HTR2A ag conf
O=C(NC1CC1)c1ccc(-c2cnc3cccnn23)cc1 | nt | nt | nt | 15 | 4 | -2 | nt | nt
C[C@@H]1CN([C@H](C)CO)S(=O)(=O)c2ccc(Br)cc2O[C@H]1CN(C)C(=O)C1CCCCC1 | nt | nt | nt | 2 | 5 | -1 | nt | nt
Cc1ccccc1OCC(=O)Nc1cccc(S(=O)(=O)NC2=NCCC2)c1 | i | nt | -6 | -10 | 16* | 0 | 0 | -1
O=C(Nc1ccccc1Cl)c1ccccc1CC(O)(c1ccccc1)c1ccccc1 | nt | nt | nt | 5 | 21* | -1 | 0 | -4
O=C(/C=C/c1cccc([N+](=O)[O-])c1)NCc1ccccc1 | i | i | -3 | -8 | -3 | -3 | nt | nt
CC(C)CC(=O)N1CCN(Cc2ccc3c(c2)OCO3)CC1 | i | i | 0 | 3 | 19* | 2 | 0.6* | 36*
Cc1cc(C)c(C)c(S(=O)(=O)N2CCN(C(=O)c3ccccn3)CC2)c1C | i | nt | 3 | 8 | 16* | -1 | 1.1* | 4
COc1ccc(SCCCn2c(=O)c3c(ncn3C)n(C)c2=O)cc1 | i | i | 0 | 9 | -1 | 0 | nt | nt
C[C@H](CO)N1C[C@H](C)[C@@H](CN(C)CC2CC2)Oc2c(NC(=O)Cc3ccccc3)cccc2C1=O | i | nt | 3 | 0 | 16* | 0 | 0 | -2
Cc1[nH]c2ccccc2c1C(=O)C(=O)NCCc1c[nH]c2ccccc12 | i | i | -2 | -5 | 15* | -2 | 0 | -4
COc1ccc(N2CCN(C(=O)CCS(=O)(=O)c3ccc4c(c3)CCN4C(=O)C3CC3)CC2)cc1 | i | i | -2 | -2 | 16* | 0 | -1 | -3
COc1ccc(C(C)=O)cc1COC(=O)c1ccc(C)c(S(=O)(=O)N2CCOCC2)c1 | i | nt | 5 | 10 | -3 | 0 | nt | nt
CCOc1ccc(-n2c(SCc3nc(-c4cccs4)no3)nnc2-c2ccncc2)cc1 | i | i | -1 | 16 | 29* | 1 | -1 | -4
O=S1(=O)N[C@H](Cc2ccccc2)COc2cc(N3CCC[C@@H]3CO)ccc21 | nt | nt | nt | nt | 1 | nt | nt | nt
COc1ccc2[nH]c3c(c2c1)CCN1C(=O)C(CC(=O)NC/C=C(\C)CCC=C(C)C)C[C@H](C(=O)N2CCOCC2)[C@@]31CCC1CCCC1 (some centres undefined) | nt | nt | nt | -2 | 7 | 0 | nt | nt
O=C1CN(C(=O)/C=C/c2ccc(Br)cc2)CCN1 | i | i | nt | 5 | -1 | 2 | nt | nt
CN(CCO)c1cccc2c1S(=O)(=O)N[C@H](Cc1ccccc1)CO2 | nt | nt | nt | nt | -1 | nt | nt | nt
COC(=O)c1cc(=O)nc(NN=Cc2ccc(OC)cc2)s1 | nt | nt | nt | nt | 17* | nt | 0 | 0
Cc1ccc(NC(=O)COC(=O)c2ccc3c(c2)OCCO3)cc1 | i | nt | 1 | 18 | 6 | -3 | nt | nt
COc1ccccc1C(=O)NC(=O)COC(=O)c1ccc(C)o1 | i | i | -2 | 8 | 4 | -3 | nt | nt
Cc1cc(C)nc(SCC(=O)c2ccc(F)c(C)c2)n1 | i | i | -2 | 3 | 36* | -2 | -1 | -1
Cc1cc(C)n(-c2nnc(C)n2N)n1 | i | i | -2 | 2 | 18* | -1 | 0 | -5
Cc1ccc(C(=O)c2cc([N+](=O)[O-])ccc2N2CCOCC2)c(C)c1 | i | i | -4 | -18 | 15* | -1 | 0 | -3
O=C(Cc1ccccc1Cl)Nc1cccc(S(=O)(=O)N2CCCCCC2)c1 | i | nt | -4 | 4 | -3 | -2 | nt | nt
Cc1ccc(C)c(N(C(=O)CCC(=O)Nc2cc(C)on2)C(C(=O)NC2CCCC2)c2ccco2)c1 (centres undefined) | i | i | -1 | 22 | 17* | -3 | 0 | 0
SMILES | ANO1 activ | ANO1 block | MIN6 prolif | MC4R antag cAMP | HTR2A ag | MC4R barr agon | MOR ag counter | HTR2A ag conf
Cc1ccc(S(=O)(=O)NC(=O)C2(C)CCN2C(=O)c2cccc(F)c2)nc1 (centres undefined) | nt | nt | nt | 2 | -2 | 0 | nt | nt
COc1cccc(-c2nc(CS(=O)(=O)CC(=O)Nc3ccccc3Cl)c(C)o2)c1 | i | i | -2 | 12 | -2 | 1 | nt | nt
C(=C\c1ccccc1)/CN1CCN(C(c2nnnn2-c2ccc3c(c2)OCCO3)C2CC2)CC1 (centres undefined) | nt | nt | nt | nt | 15* | nt | -1 | 51*
Cc1cccc2cc3c(NC(=O)C(C)(C)C)nn(CC(C)C)c3nc12 | i | i | -2 | 7 | 1 | 0 | nt | nt
Cc1nc(-c2nc(-c3c(C(=O)NNC(=O)Nc4ccccc4)noc3C)cs2)cs1 | i | i | 2 | 6 | 0 | -1 | nt | nt
Cc1cccc(OCC(=O)NCC(=O)N/N=C/c2cc(Br)cc(Br)c2O)c1 | i | i | 0 | 10 | 3 | 1 | nt | nt
O=C(NCCCc1ccccc1)c1cccc(S(=O)(=O)N2CCOCC2)c1 | i | nt | 2 | 13 | 15* | -2 | 0 | -2
NC(=O)c1cc[n+](Cc2ccccc2Cl)cc1 | i | i | -1 | 10 | -1 | 0 | nt | nt
O=C(O)C(O)C(O)C(O)C(O)C(=O)O (centres undefined) (tested in a mixture with another compound) | i | i | -1 | 4 | 20* | 1 | -1 | 4
CC(C)CSC1=NSC2=NC(=O)/C(=C\c3cccs3)C(=N)N12 | i | i | -3 | 5 | 11 | 2 | nt | nt
